Results from ChEMBL document CHEMBL1773044, “Potent, selective, and orally bioavailable inhibitors of mammalian target of rapamycin (mTOR) kinase based on a quaternary substituted dihydrofuropyrimidine” (J Med Chem, 2011).
pIC50, pKi: −log10 of the molar value.

Tests used:
MCF7 = test: Antiproliferative activity against human MCF7 cells expressing neo/Her2 after 3 days by CellTiter-Glo luminescent cell viability assay; details: MCF7, 72 h
PC-3 = test: Antiproliferative activity against human PC3 cells after 3 days by CellTiter-Glo luminescent cell viability assay; details: PC-3, 72 h
[1] = Plasma protein binding in mouse; type: ADME, cell-free; details: read-out: PPB (converted)
Mus musculus [2] = test: In vivo inhibition of mTORC1 in NCR nude mouse xenografted with human NCI-PC3 cells assessed as reduction in phosphorylated S6RP level at 25 to 100 mg/kg, po administered as single dose relative to control; values are per cent of control; details: dose mg/kg 25-100
Mus musculus [3] = test: In vivo inhibition of mTORC2 in NCR nude mouse xenografted with human NCI-PC3 cells assessed as reduction in phosphorylated Akt level at 25 to 100 mg/kg, po administered as single dose relative to control; values are per cent of control; details: dose mg/kg 25-100
[4] = (§1) AUC in mouse at 5 mg/kg, po; type: ADME, organism-based, Plasma; set-up: dose 5 mg/kg, route oral; details: plasma
Outline: (§2)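 Mouse PK: iv dose 1 mg/kg given as a solution in 80% PEG/10% EtOH; po dose 5 mg/kg given as a suspension in MCT (0.5% methylcellulose/0.2% Tween 80).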

[5] = Plasma protein binding in human; type: ADME, cell-free; details: read-out: PPB (converted)
[6] = Half life in mouse at 1 mg/kg, iv; type: ADME, organism-based; set-up: dose 1 mg/kg, route intravenous; details: in vivo; outline: as §2
[7] = Clearance in mouse at 1 mg/kg, iv; type: ADME, organism-based; set-up: dose 1 mg/kg, route intravenous; details: in vivo; outline: as §2
[8] = Volume of distribution at steady state in mouse at 1 mg/kg, iv; type: ADME, organism-based; set-up: dose 1 mg/kg, route intravenous; details: in vivo, read-out: Vdss; outline: as §2
[9] = Plasma protein binding in rat; type: ADME, cell-free; details: read-out: PPB (converted)
[10] = (§3) Oral bioavailability in mouse at 5 mg/kg; type: ADME, organism-based; details: in vivo; outline: as §2
Mus musculus [11] = test: as §1; type: ADME, organism-based, Plasma; set-up: dose 5 mg/kg, route oral; details: in vivo; outline: as §2
Mus musculus [12] = test: as §3; type: ADME, organism-based; details: in vivo; outline: as §2
[13] = Selectivity ratio of Ki for human recombinant mTOR (1360-2549) over Ki for PI3Kalpha
[14] = target: Serine/threonine-protein kinase mTOR (Homo sapiens, UniProt P42345); test: Inhibition of human recombinant mTOR expressed in insect cells using 4E-BP1 substrate after 30 mins by fluorescence resonance energy transfer assay

SMILES	pIC50 (MCF7)	pIC50 (PC-3)	fraction unbound [1]	fraction unbound [5]	half-life [6] [min]	Vd [8] [L/kg]	fraction unbound [9]	also measured
CCNC(=O)Nc1ccc(-c2nc(N3CCOC[C@@H]3C)c3c(n2)[C@@](C)(CCOC)OC3)cc1	5.92	6.55	–	–	–	–	–	–
CCNC(=O)Nc1ccc(-c2nc(N3CCOC[C@@H]3C)c3c(n2)C(C)(C)OC3)cc1	7.28	7.11	0.05	0.14	24	1.4	0.08	level, % of control (Mus musculus [2]): 15%; level, % of control (Mus musculus [3]): 15%; AUC [4]: 6.1 µM·h; clearance [7]: 46 mL/min/kg; bioavailability [10]: 140%
CCNC(=O)Nc1ccc(-c2nc(N3CCOC[C@@H]3C)c3c(n2)[C@](C)(CCN(C)C)OC3)cc1	5.96	6.66	0.22	0.41	34.2	2.6	0.33	AUC [4]: 0.14 µM·h; clearance [7]: 76 mL/min/kg; bioavailability [10]: 6%
CCNC(=O)Nc1ccc(-c2nc(N3C[C@H]4CC[C@@H](C3)O4)c3c(n2)[C@](C)(CCO)OC3)cc1	7.66	7.77	0.11	0.27	46.2	2	0.26	AUC (Mus musculus [11]): 0.78 µM·h; F (Mus musculus [12]): 50%
C[C@H]1COCCN1c1nc(-c2ccc(NC(=O)NC[C@@H](O)CO)cc2)nc2c1COC2(C)C	5.72	6.48	–	–	–	–	–	–
CCNC(=O)Nc1ccc(-c2nc(N3CCOC[C@@H]3C)c3c(n2)[C@](C)(CCO)OC3)cc1	7.82	7.82	0.06	0.13	19.8	1.5	–	level, % of control (Mus musculus [2]): 15%; level, % of control (Mus musculus [3]): 15%; AUC (Mus musculus [11]): 0.59 µM·h; F (Mus musculus [12]): 110%
CCNC(=O)Nc1ccc(-c2nc(N3CCOC[C@@H]3C)c3c(n2)[C@@](C)(CC2CC2)OC3)cc1	7.02	7.51	–	–	–	–	–	–
CCNC(=O)Nc1ccc(-c2nc(N3CCOC[C@@H]3C)c3c(n2)[C@](C)(CC2CC2)OC3)cc1	6.47	7.00	–	–	–	–	–	–
C[C@H]1COCCN1c1nc(-c2ccc(NC(=O)NCCC#N)cc2)nc2c1COC2(C)C	6.59	6.92	–	–	–	–	–	–
CCNC(=O)Nc1ccc(-c2nc(N3CCOCC3)c3c(n2)[C@@](C)(CO)OC3)cc1	5.77	6.02	–	–	–	–	–	–
CCNC(=O)Nc1ccc(-c2nc(N3CCOC[C@@H]3C)c3c(n2)[C@@](C)(CC(C)(C)O)OC3)cc1	7.54	6.89	0.15	0.34	78	2.7	0.12	AUC (Mus musculus [11]): 0.65 µM·h; F (Mus musculus [12]): 73%
C[C@H]1COCCN1c1nc(-c2ccc(Nc3cccc(=O)[nH]3)cc2)nc2c1COC2(C)C	6.92	6.92	0.03	0.02	132	1.9	0.04	AUC [4]: 0.31 µM·h; clearance [7]: 44 mL/min/kg; bioavailability [10]: 7%
CCNC(=O)Nc1ccc(-c2nc(N3CCOC[C@@H]3C)c3c(n2)[C@](C)(CO)OC3)cc1	6.72	7.02	–	–	–	–	–	–
CCNC(=O)Nc1ccc(-c2nc(N3CCOC[C@@H]3C)c3c(n2)[C@@](C)(CCC#N)OC3)cc1	7.00	7.39	–	–	–	–	–	–
CCNC(=O)Nc1ccc(-c2nc(N3CCOCC3)c3sc(C(C)(C)O)cc3n2)cc1	–	–	–	–	–	–	–	Ratio Ki [13]: 20; pKi [14]: 8.52
CCNC(=O)Nc1ccc(-c2nc(N3CCOCC3)c3c(n2)[C@](C)(CO)OC3)cc1	6.55	6.66	–	–	–	–	–	–

SMILES	pIC50 (MCF7)	pIC50 (PC-3)	fraction unbound [1]	fraction unbound [5]	half-life [6] [min]	Vd [8] [L/kg]	fraction unbound [9]	also measured
CCNC(=O)Nc1ccc(-c2nc(N3CCOC[C@@H]3C)c3c(n2)C(C)(C)OC3=O)cc1	6.66	7.22	–	–	–	–	–	–
CCNC(=O)Nc1ccc(-c2nc(N3CCOCC3)c3c(n2)[C@@](C)(CC(C)(C)O)OC3)cc1	6.77	6.85	–	–	–	–	–	–
C[C@H]1COCCN1c1nc(-c2ccc(NC(=O)NC3COC3)cc2)nc2c1COC2(C)C	6.32	6.80	–	–	–	–	–	–
CCNC(=O)Nc1ccc(-c2nc(N3CCOCC3)c3c(n2)C(C)(C)OC3=O)cc1	6.51	6.92	0.02	0.02	12.6	0.57	0.05	AUC (Mus musculus [11]): 1.5 µM·h; bioavailability (Mus musculus [12]): 23%
CCNC(=O)Nc1ccc(-c2nc(N3CCOC[C@@H]3C)c3c(n2)[C@@](C)(CCO)OC3)cc1	6.29	6.93	0.06	0.14	20.4	2.4	0.21	AUC (Mus musculus [11]): 0.43 µM·h; F (Mus musculus [12]): 65%
CCNC(=O)Nc1ccc(-c2nc(N3CCOC[C@@H]3C)c3c(n2)[C@](C)(CC(C)(C)O)OC3)cc1	7.12	7.74	0.09	0.18	66	1.3	0.22	AUC (Mus musculus [11]): 0.63 µM·h; F (Mus musculus [12]): 53%
CCNC(=O)Nc1ccc(-c2nc(N3CCOCC3)c3c(n2)[C@](C)(CC(C)(C)O)OC3)cc1	7.57	7.55	0.14	0.23	16.2	1	0.21	AUC (Mus musculus [11]): 0.66 µM·h; F (Mus musculus [12]): 55%
CCNC(=O)Nc1ccc(-c2nc(N3CCOC[C@@H]3C)c3c(n2)[C@](C)(CCC#N)OC3)cc1	6.71	7.13	–	–	–	–	–	–
CCNC(=O)Nc1ccc(-c2nc(N3CCOCC3)c3c(n2)[C@](C)(CCO)OC3)cc1	7.32	7.80	0.17	0.22	42.6	1.5	0.24	AUC (Mus musculus [11]): 0.96 µM·h; F (Mus musculus [12]): 56%
CCNC(=O)Nc1ccc(-c2nc(N3CCOC[C@@H]3C)c3c(n2)[C@](C)(CCOC)OC3)cc1	6.89	7.21	–	–	–	–	–	–
C[C@H]1COCCN1c1nc(-c2ccc(NC(=O)NCCO)cc2)nc2c1COC2(C)C	7.18	7.34	0.19	0.28	25.2	1.5	0.3	AUC [4]: 0.81 µM·h; clearance [7]: 53 mL/min/kg; bioavailability [10]: 22%
CCNC(=O)Nc1ccc(-c2nc(N3CCOC[C@@H]3C)c3c(n2)[C@@](C)(CO)OC3)cc1	6.28	6.35	–	–	–	–	–	–
C[C@H]1COCCN1c1nc(-c2ccc(NC(=O)Nc3cnn(C)c3)cc2)nc2c1COC2(C)C	6.80	7.28	–	–	–	–	–	–
CCNC(=O)Nc1ccc(-c2nc(N3C[C@H]4CC[C@@H](C3)O4)c3c(n2)[C@@](C)(CCO)OC3)cc1	6.80	7.18	–	–	–	–	–	–
CCNC(=O)Nc1ccc(-c2nc(N3CCOCC3)c3c(n2)[C@@](C)(CCO)OC3)cc1	6.31	6.68	–	–	–	–	–	–
